These results are taken from ChEMBL document CHEMBL1909581, “Growth inhibition of human lung cancer cells via down-regulation of epidermal growth factor receptor signaling by yuanhuadine, a daphnane diterpene from Daphne genkwa” (J Nat Prod, 2011).

Common to all, as to assay type: functional, cell-based
The subject of one test is NCI-H358. Briefly: Antiproliferative activity against human NCI-H358 cells after 3 days by SRB assay. As to conditions: NCI-H358, 72 h. The method, boiled down:
(§1)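 Cells seeded at 5 × 10^4 cells/mL and exposed to a range of concentrations for 3 days. Fixed with 10% TCA, then SRB stain read. Growth expressed as % of solvent-treated control. IC50 obtained by nonlinear regression of percent survival versus concentration.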
Background: In SRB staining, fixed cells bind dye roughly in proportion to their protein.

In another test the test system is A549. Kind of test: Antiproliferative activity against human A549 cells after 3 days by SRB assay. As to conditions: A549, 72 h. The method, boiled down:
as §1

Test [1] in a line: Antiproliferative activity against human H1299 cells after 3 days by SRB assay. As to conditions: NCI-H1299, 72 h. The method, boiled down: as §1
For another test, the system named is NCI-H292. Briefly: Antiproliferative activity against human NCI-H292 cells after 3 days by SRB assay. As to conditions: NCI-H292, 72 h.
The subject of a further test is SK-MES-1. Kind of test: Antiproliferative activity against human SK-MES cells after 3 days by SRB assay. The following applies: SK-MES-1, 72 h. The gist of the method: as §1
For the next test, the system named is NCI-H1993. Kind of test: Antiproliferative activity against human NCI-H1993 cells after 3 days by SRB assay. The following applies: NCI-H1993, 72 h.

SMILES strings stand for the structures.

As for `Cc1c2ccncc2c(C)c2c1[nH]c1ccccc12` [ELLIPTECINE], the 50% inhibitory concentration (IC50) – broadly, the midpoint of a concentration-inhibition curve – in the test on NCI-H358 is 800 nM; in the test on A549, 1100 nM; in test [1] it was 600 nM; with NCI-H292, 1000 nM; in the test with SK-MES-1 it was 200 nM; with NCI-H1993, 200 nM.
